KCNK9 inh – blocks the human KCNK9 two-pore domain potassium channel; Q9NPC2; HEK293 KCNK9, FluxOR thallium flux fluorescence; active compounds read low; B-score at 10 µM; actives 1.2% (n = 310,000); AID 488922;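 active means ratio B-score over 3 SD below the library mean, with starting fluorescence within 5 SD of its mean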;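 further: negative B-score means less thallium flux so channel inhibition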
Kir21 block – blocks the mouse Kir2.1 inward-rectifier potassium channel. P35561. HEK293-Kir2.1, FluxOR thallium flux fluorescence; active compounds read low. B-score at 10 µM. actives 0.85% (n = 310,000). AID 1672;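 active means fluorescence ratio B-score at or below minus 3 SD of library scores, with starting-brightness B-score within 2 SD, cut at about -4.2 in these data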;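 further: channel flux triggered by added potassium and thallium sulfate stimulus; B-score of peak minus minimum fluorescence over baseline after thallium stimulus; more negative B-score means stronger Kir2.1 block with less thallium influx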
KCNQ1 inh – blocks the human KCNQ1 potassium channel; P51787; CHO-K1 KCNQ1, FluxOR thallium flux fluorescence; active compounds read high; B-score at 10 µM; actives 1.3% (n = 310,000); AID 2642;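 active means compounds whose thallium flux B-score, printed positive for inhibition, exceeds three library SD while starting fluorescence stays within three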;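 further: channel opened by potassium depolarization with thallium stimulus after 20 min compound exposure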
hERG rescue – shields human hERG channel from block by proarrhythmic agents | CHO-hERG, FluxOR thallium flux, dofetilide IC70 present | activation (rescue from dofetilide block), less the hit threshold, % at 10 µM | actives 0.51% (n = 310,000);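 active means activation above the mean of controls blocked by dofetilide plus 5 SD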;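 further: thallium influx through hERG after potassium depolarization seen as dye fluorescence rise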
KCNQ1 act – human KCNQ1 channel potentiation or activation | AID 2648 | CHO-K1 KCNQ1, thallium flux FluxOR fluorescence; active compounds read high | actives 0.35% (n = 310,000) | B-score at 10 µM;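 active means fluorescence ratio B-score, a plate-corrected score, at least three library SD, with initial intensity B-score within 5 SD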
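Test system: CHO-K1 cells stably expressing KCNQ1 / Medium: assay buffer / Also added: depolarizing K+/Tl+ stimulus, K2SO4 and Tl2SO4 each 12.5 mM in 5x stock / Incubation: 90 min dye loading and 20 min compound exposure, both at room temperature / Signal: thallium influx via FluxOR fluorescence, kinetic imaging / Evaluation: B score of baseline-normalized fluorescence ratio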
KCNK3 block – human KCNK3 channel inhibition, primary screen | B-score at 10 µM | O14649 | AID 602410 | CHO-KCNK3 thallium flux, FluxOR fluorescence; active compounds read low | actives 0.84% (n = 340,000);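 active means B-score under library mean minus 4 SD, starting fluorescence ratio at most library mean plus 5 SD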;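 further: more negative B-score means stronger inhibition of thallium flux through KCNK3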
KCNQ1 inh valid – human KCNQ1 channel inhibition, validation assay; shares compounds with KCNQ1 inh; actives 93% (n = 1,600); AID 588353; KCNQ1 cell line, FluxOR thallium flux fluorescence; inhibition, % at 10 µM;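 active means primary screen active, with duplicate mean exceeding buffer control mean plus 3 SD of buffer wells, cut at about 28% in these data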;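 further: 0% = buffer control ratio and 100% = XE991 inhibitor control ratio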
CHO KCNQ1 ctr – activity in parental CHO cells lacking KCNQ1; shares compounds with KCNQ1 inh; fluorescence ratio (Tl flux) at 10 µM; parental CHO-K1, FluxOR thallium flux fluorescence ratio; active compounds read low; zero means no signal rise above baseline; AID 588366; actives 21% (n = 1,600);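 active means mean of duplicate thallium-flux fluorescence ratios in parental host cells more than 5 SD below the buffer control mean, cut at about 0.38 in these data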;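 further: ratio is peak minus minimum fluorescence divided by baseline fluorescence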
KCNQ1 ephys val – confirmation of human KCNQ1 potassium channel inhibitors by electrophysiology | calls only at 10 µM | AID 624120 | actives 20% (n = 490) | KCNQ1-CHO cells, automated patch clamp current | shares compounds with KCNQ1 inh;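 active means KCNQ1 current drop exceeding 3 SD of negative control wells, seen in both duplicate runs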;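 further: steady state current during a 2 s step from -80 to +40 mV; negative values mean current inhibition and positive values mean potentiation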
KCNQ2 spec – rat KCNQ2 inhibition in KCNQ1 inhibitor specificity screen | inhibition, % at 10 µM | actives 71% (n = 1,600) | shares compounds with KCNQ1 inh | KCNQ2 cells, FluxOR thallium flux fluorescence;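 active means mean percent inhibition of the KCNQ2 thallium signal more than 5 SD above the buffer-only control wells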;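 further: KCNQ2 expressed in CHO cells; 0% = buffer control wells and 100% = XE-991 inhibitor control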
KCNQ1-KCNE1 inh – selectivity of KCNQ1 inhibitors: inhibition of human KCNQ1/KCNE1 channel; shares compounds with KCNQ1 inh; KCNQ1/KCNE1 cells, FluxOR thallium flux fluorescence; inhibition, % at 10 µM; actives 77% (n = 1,600);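 active means mean percent inhibition of duplicate wells above the buffer-only control mean plus 3 SD of those controls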;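 further: 0% = buffer only wells and 100% = XE-991 inhibitor control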
Target sequence (P51787 whole entry, looked up): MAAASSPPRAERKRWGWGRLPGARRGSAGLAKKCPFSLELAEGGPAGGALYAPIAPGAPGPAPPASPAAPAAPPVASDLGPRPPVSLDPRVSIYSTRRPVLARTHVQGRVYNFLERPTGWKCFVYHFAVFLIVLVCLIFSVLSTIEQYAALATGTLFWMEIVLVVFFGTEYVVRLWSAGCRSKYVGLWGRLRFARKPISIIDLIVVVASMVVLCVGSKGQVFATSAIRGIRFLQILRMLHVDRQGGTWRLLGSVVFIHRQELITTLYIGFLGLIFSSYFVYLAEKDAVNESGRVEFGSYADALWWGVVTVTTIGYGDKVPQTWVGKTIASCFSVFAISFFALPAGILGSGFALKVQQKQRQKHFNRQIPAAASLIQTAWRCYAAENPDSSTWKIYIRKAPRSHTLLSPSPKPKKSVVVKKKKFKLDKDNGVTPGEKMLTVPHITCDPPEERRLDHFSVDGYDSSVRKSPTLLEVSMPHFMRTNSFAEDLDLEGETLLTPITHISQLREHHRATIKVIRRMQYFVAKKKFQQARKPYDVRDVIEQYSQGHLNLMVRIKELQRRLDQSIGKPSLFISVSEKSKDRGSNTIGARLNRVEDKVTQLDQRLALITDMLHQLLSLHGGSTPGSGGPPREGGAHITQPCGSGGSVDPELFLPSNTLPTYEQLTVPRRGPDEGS
Numbers without * were called inactive. A selection: hits, their analogues and other compounds. The true share with any hit is near 3.7%.

Results for COc1ccc(Nc2nc(-c3cccs3)nc3ccccc23)c(OC)c1 ?
KCNK9 inh: inactive; Kir21 block: -0.8; KCNQ1 inh: 8*; hERG rescue: -7; KCNQ1 act: inactive; KCNK3 block: inactive; KCNQ1 inh valid: 132*; CHO KCNQ1 ctr: 0.33*; KCNQ2 spec: 131%*; KCNQ1-KCNE1 inh: active

How did Cc1cccc(CN2CCc3c([nH]c4ccccc34)C2C(C)(C)C)n1 (centres undefined) do in these assays?
KCNK9 inh: inactive; Kir21 block: -0.73; KCNQ1 inh: inactive; hERG rescue: -1; KCNQ1 act: inactive; KCNK3 block: inactive

How did O=C(O)/C=C/C(=O)Nc1ccc(NC(=O)c2ccccc2)c(Cl)c1 do in these assays?
KCNK9 inh: inactive; Kir21 block: -1.6; KCNQ1 inh: inactive; hERG rescue: -5; KCNQ1 act: inactive; KCNK3 block: inactive

How did Cc1occc1-c1nnc(SCC(=O)N2CCOCC2)n1CCc1ccccc1 do in these assays?
KCNK9 inh: inactive; Kir21 block: 1.8; KCNQ1 inh: 6*; hERG rescue: -4; KCNQ1 act: inactive; KCNK3 block: inactive; KCNQ1 inh valid: 36*; CHO KCNQ1 ctr: 0.53; KCNQ2 spec: inactive; KCNQ1-KCNE1 inh: 45%*

Results for CCC(=O)Nc1cc(Cl)ccc1C(=O)O ?
KCNK9 inh: inactive; Kir21 block: -0.09; KCNQ1 inh: inactive; hERG rescue: -8; KCNQ1 act: inactive; KCNK3 block: inactive

What do the screens show for `FC(F)(F)c1cccc(-c2nc3nc(Cl)c(Cl)nc3[nH]2)c1`?
KCNK9 inh: inactive; Kir21 block: 0.09; KCNQ1 inh: 8*; hERG rescue: -15; KCNQ1 act: inactive; KCNK3 block: inactive; KCNQ1 inh valid: 52*; CHO KCNQ1 ctr: 0.54; KCNQ2 spec: inactive; KCNQ1-KCNE1 inh: inactive

What do the screens show for `COCCn1cnc2c1c(=O)n(CC(=O)NCC(F)(F)F)c(=O)n2Cc1ccccc1`?
KCNK9 inh: inactive; Kir21 block: 0.03; KCNQ1 inh: inactive; hERG rescue: -3; KCNQ1 act: inactive; KCNK3 block: inactive

What do the screens show for `ClCc1nc2ccccc2n1Cc1ccccc1`?
KCNK9 inh: inactive; Kir21 block: -5; KCNQ1 inh: 7*; hERG rescue: -15; KCNQ1 act: inactive; KCNK3 block: inactive; KCNQ1 inh valid: 0; CHO KCNQ1 ctr: 0.45; KCNQ2 spec: 84%*; KCNQ1-KCNE1 inh: inactive

How did COCCN1CCN(c2cc(-c3ccccc3)nc3cc(-c4cccc(F)c4)nn23)CC1 do in these assays?
KCNK9 inh: inactive; Kir21 block: -0.56; KCNQ1 inh: 6*; hERG rescue: -12; KCNQ1 act: inactive; KCNK3 block: inactive; KCNQ1 inh valid: 118*; CHO KCNQ1 ctr: 0.34*; KCNQ2 spec: 133%*; KCNQ1-KCNE1 inh: 156%*

What do the screens show for `COc1cc(C2/C(=C(\O)c3ccc4c(c3)OCCO4)C(=O)C(=O)N2c2nnc(C)s2)cc(OC)c1OC` (centres undefined)?
KCNK9 inh: inactive; Kir21 block: 2.7; KCNQ1 inh: inactive; hERG rescue: -1; KCNQ1 act: inactive; KCNK3 block: inactive

High-throughput results: PubChem, Johns Hopkins Ion Channel Center
